Measured values from PMC5900894 (Chemmedchem, 2018).

How the values were obtained:
[1] = DOSY NMR diffusion coefficient / aggregation; assay type: physicochemical; details: FP7 500 μM alone, 310 K, 10 % DMSO in PBS 100 mM pH 5.5
Summary of the method: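 Test glycolipid was diluted from a 50 mM DMSO stock into 100 mM PBS pH 5.5 (final DMSO 10 %) and examined at 500 μM by DOSY NMR. Spectra were recorded on the glycolipid alone, then after stepwise peptide additions up to [peptide]/[glycolipid] molar ratios of 0.06 or 0.1. Peptides came from 20 mM DMSO stocks.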

[2] = tested on: human peripheral blood mononuclear cells; experiment: IL‐1β production in LPS‐stimulated human PBMCs; assay type: cell-based; details: pre‐incubated 30 min, LPS 100 ng mL^−1, overnight; tested 0.1, 1, 5, 10 μM
Summary of the method: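 PBMCs came from buffy coats diluted 1:1 in PBS and separated by density gradient centrifugation. Cells were washed, checked for viability with 0.1 % trypan blue, and resuspended in RPMI 1640 with 10 % FBS, penicillin and streptomycin in U-bottom wells. Test glycolipid alone or its 1:1 mix with peptide (0.1, 1, 5, 10 μM) was added 30 min before smooth LPS (100 ng mL⁻¹). IL-1β release was the read-out.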

CCCCCCCCCCCCCC(=O)N[C@H]1[C@@H](OP(=O)(O)O)O[C@H](CO)[C@@H](OP(=O)(O)O)[C@@H]1OC(=O)CCCCCCCCCCCCC [FP7]
D (diffusion coefficient of FP7) [1]: 6.31×10^−11 m^2 s^−1 | concentration halving the amount of IL‐1β released [2]: 5 µM
